One may read the Ki as the dissociation constant of the complex between target and ligand, obtained from inhibition or displacement. High values mean lower affinity, low ones higher affinity.

Assay [1] addresses Plasmepsin II (Plasmodium falciparum, UniProt P46925). In words: Inhibitory activity against plasmepsin-2. A digest of the protocol:
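Activated Plm II proenzyme, 0.6–0.7 nM final, in 0.1 M sodium acetate pH 5.0 with 10% glycerin and 0.01% Tween-20. Inhibitor in DMSO, preincubated 4.5 min at 25 °C, then DABCYL/EDANS fluorogenic peptide substrate added (Km 0.75 μM). Fluorescence (ex 336/em 490 nm) followed over time. Five to six inhibitor concentrations, duplicate or triplicate. Ki by Williams–Morrison nonlinear fit.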

The target of assay [2] is Cathepsin D (Homo sapiens, UniProt P07339). Nature of the assay: Compound was tested for the inhibitory activity against human liver cathepsin D. The method, boiled down:
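Human liver cathepsin D, 0.7 nM final, in 0.1 M formic acid buffer pH 3.7. […] Fluorescence (ex 336/em 490 nm) followed over time. Ki obtained by nonlinear fit to the Williams–Morrison tight-binding equation.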

Sequence of Plasmepsin II (P46925 whole entry): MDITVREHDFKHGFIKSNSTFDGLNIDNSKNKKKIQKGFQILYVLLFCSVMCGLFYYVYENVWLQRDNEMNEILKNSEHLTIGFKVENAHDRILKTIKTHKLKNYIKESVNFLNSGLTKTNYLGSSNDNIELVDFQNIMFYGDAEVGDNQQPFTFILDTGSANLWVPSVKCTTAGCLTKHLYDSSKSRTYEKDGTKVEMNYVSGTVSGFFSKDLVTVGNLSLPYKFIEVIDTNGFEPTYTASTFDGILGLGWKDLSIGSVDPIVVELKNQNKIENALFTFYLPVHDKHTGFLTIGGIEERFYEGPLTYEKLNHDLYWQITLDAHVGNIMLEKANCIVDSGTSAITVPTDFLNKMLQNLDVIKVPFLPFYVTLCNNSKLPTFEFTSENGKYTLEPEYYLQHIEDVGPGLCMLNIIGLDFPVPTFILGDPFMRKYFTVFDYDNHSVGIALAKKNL
Sequence of Cathepsin D (P07339 65-162 limits assumed): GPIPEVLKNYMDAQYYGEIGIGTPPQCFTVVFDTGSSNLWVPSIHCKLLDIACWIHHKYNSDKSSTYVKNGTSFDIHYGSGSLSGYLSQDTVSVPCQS
Sequence of Cathepsin D (P07339 169-412 limits assumed): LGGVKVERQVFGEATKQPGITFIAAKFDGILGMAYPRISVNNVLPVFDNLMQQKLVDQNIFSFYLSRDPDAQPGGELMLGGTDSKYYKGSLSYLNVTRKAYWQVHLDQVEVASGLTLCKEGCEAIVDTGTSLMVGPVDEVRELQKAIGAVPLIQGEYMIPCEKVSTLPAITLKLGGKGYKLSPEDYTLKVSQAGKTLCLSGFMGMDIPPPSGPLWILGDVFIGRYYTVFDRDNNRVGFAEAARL

`Cc1ccc(C)c(OCC(=O)N[C@@H](Cc2ccccc2)[C@@H](O)CN(CCc2ccc3c(c2)OCO3)C(=O)CCN2C(=O)c3ccccc3C2=O)c1` gave a Ki in assay [1] of 300 nM.
As for `COc1cc(C(=O)N[C@@H](Cc2ccccc2)[C@@H](O)CN(CCc2ccc3c(c2)OCO3)C(=O)C2CCN(C(C)=O)CC2)cc(OC)c1OCc1ccccc1`, the values for the Ki in assay [2] and in assay [1] were 4.3 nM and 4.8 nM, respectively.
In the same order, the values of `COc1ccc(CCN(C[C@H](O)[C@H](Cc2ccccc2)NC(=O)c2cc(OC)c(OCc3ccccc3)c(OC)c2)C(=O)C2CCNCC2)cc1` are 71 nM and 9 nM.
With `CN1CCC(C(=O)N(CCc2ccc3c(c2)OCO3)C[C@H](O)[C@H](Cc2ccccc2)NC(=O)COc2cccc(Cl)c2)CC1`, the Ki in assay [2] was found to be 5.8 nM; in assay [1] it was 2 nM.
On the same counts, the results for `COc1ccc(CCN(C[C@H](O)[C@H](Cc2ccccc2)NC(=O)COc2cccc(Cl)c2)C(=O)C2CCN(C)CC2)cc1` are 9.8 nM and 2 nM.
Regarding `CC(=O)N1CCC(C(=O)N(CCc2ccc3c(c2)OCO3)C[C@H](O)[C@H](Cc2ccccc2)NC(=O)COc2cccc(Cl)c2)CC1`, the Ki came to 1.9 nM in assay [2] and 4 nM in assay [1].
In the case of `COc1ccc(CCN(C[C@H](O)[C@H](Cc2ccccc2)NC(=O)c2cc(OC)c(OCc3ccccc3)c(OC)c2)C(=O)C2CCN(C)CC2)cc1`, the inhibition constant Ki is 58 nM in assay [2] and 4.1 nM in assay [1].
As for `COc1cc(C(=O)N[C@@H](Cc2ccccc2)[C@@H](O)CN(CCc2ccc3c(c2)OCO3)C(=O)CCN2C(=O)c3ccccc3C2=O)cc(OC)c1OCc1ccccc1`, the affinity in assay [1], expressed as Ki, was 100 nM.
Turning to `COc1ccc(CCN(C[C@H](O)[C@H](Cc2ccccc2)NC(=O)COc2cccc(Cl)c2)C(=O)C2CCNCC2)cc1`, the Ki worked out at 63 nM in assay [2] and 4.3 nM in assay [1].
For `O=C(COc1cccc(Cl)c1)N[C@@H](Cc1ccccc1)[C@@H](O)CN(CCc1ccc2c(c1)OCO2)C(=O)CCN1C(=O)c2ccccc2C1=O`, in assay [1], the inhibition constant Ki came to 220 nM.
With `CC(=O)N1CCC(C(=O)N(CCc2ccc3c(c2)OCO3)C[C@H](O)[C@H](Cc2ccccc2)NC(=O)CNc2cccc(Cl)c2)CC1`, the inhibition constant (Ki) turned out to be 1.3 nM in assay [2] and 3 nM in assay [1].

(Values after ChEMBL document CHEMBL1132121, “Potent, low-molecular-weight non-peptide inhibitors of malarial aspartyl protease plasmepsin II” (J Med Chem, 1999).)
